Results from ChEMBL document CHEMBL1777788, “Synthesis and in vitro antimicrobial activities of new (cyano-NNO-azoxy)pyrazole derivatives” (2011).
Converted amounts (≈) assume the structure as drawn.

How the values were obtained:
[1] = system: Candida parapsilosis; assay: Antimicrobial activity against Candida parapsilosis ATCC 22019 after 48 hrs by microdilution broth method; assay type: functional; conditions: Lodderomyces parapsilosis, ATCC 22019, 48 h
Method in brief: (§1)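 Yeasts were grown overnight on Sabouraud dextrose agar at 35°C, suspended in water, and adjusted at 530 nm to McFarland 0.5 (approximately 1-5 x 10^6 CFU/ml). They were then diluted 1:100 and 1:20 in RPMI 1640 with 0.165 M MOPS and 2% glucose. Compound in DMSO was tested at ten concentrations, 0.25–256 mg/L, with incubation at 35°C. At 48 h, MIC was read spectrophotometrically as 50% turbidity reduction versus growth control.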

[2] = system: Cryptococcus deneoformans; assay: Antimicrobial activity against Cryptococcus neoformans var. neoformans isolate 14 after 48 hrs by microdilution broth method; assay type: functional; conditions: isolate 14, 48 h; method in brief: as §1
[3] = system: Candida parapsilosis; assay: Antimicrobial activity against Candida parapsilosis isolate 26 after 48 hrs by microdilution broth method; assay type: functional; conditions: Lodderomyces parapsilosis, isolate 26, 48 h; method in brief: as §1
[4] = system: Nakaseomyces glabratus; assay: Antimicrobial activity against Candida glabrata isolate 46 after 48 hrs by microdilution broth method; assay type: functional; method in brief: as §1
[5] = system: Candida tropicalis; assay: Antimicrobial activity against Candida tropicalis isolate 11 after 48 hrs by microdilution broth method; assay type: functional; conditions: isolate 11, 48 h; method in brief: as §1
[6] = system: Nakaseomyces glabratus; assay: Antimicrobial activity against Candida glabrata isolate 32 after 48 hrs by microdilution broth method; assay type: functional; conditions: isolate 32, 48 h; method in brief: as §1
[7] = system: Candida albicans; assay: Antimicrobial activity against Candida albicans isolate 47 after 48 hrs by microdilution broth method; assay type: functional; conditions: isolate 47, 48 h; method in brief: as §1
[8] = system: Pichia kudriavzevii; assay: Antimicrobial activity against Candida krusei isolate 43 after 48 hrs by microdilution broth method; assay type: functional
[9] = system: Candida albicans; assay: Antimicrobial activity against Candida albicans isolate 31 after 48 hrs by microdilution broth method; assay type: functional; conditions: isolate 31, 48 h; method in brief: as §1
[10] = system: Candida albicans; assay: Antimicrobial activity against Candida albicans isolate 48 after 48 hrs by microdilution broth method; assay type: functional; conditions: isolate 48, 48 h; method in brief: as §1
[11] = system: Cryptococcus deneoformans; assay: Antimicrobial activity against Cryptococcus neoformans var. neoformans isolate 25 after 48 hrs by microdilution broth method; assay type: functional; conditions: isolate 25, 48 h; method in brief: as §1
[12] = system: Candida albicans; assay: Antimicrobial activity against Candida albicans isolate 41 after 48 hrs by microdilution broth method; assay type: functional; conditions: isolate 41, 48 h; method in brief: as §1
[13] = system: Candida parapsilosis; assay: Antimicrobial activity against Candida parapsilosis isolate 19 after 48 hrs by microdilution broth method; assay type: functional; conditions: Lodderomyces parapsilosis, isolate 19, 48 h; method in brief: as §1
[14] = system: Pichia kudriavzevii; assay: Antimicrobial activity against Candida krusei isolate 48 after 48 hrs by microdilution broth method; assay type: functional
[15] = system: Pichia kudriavzevii; assay: Antimicrobial activity against Candida krusei isolate 31 after 48 hrs by microdilution broth method; assay type: functional; conditions: isolate 31, 48 h; method in brief: as §1
[16] = system: Cryptococcus deneoformans; assay: Antimicrobial activity against Cryptococcus neoformans var. neoformans isolate 30 after 48 hrs by microdilution broth method; assay type: functional; conditions: isolate 30, 48 h; method in brief: as §1
[17] = system: Candida tropicalis; assay: Antimicrobial activity against Candida tropicalis isolate 22 after 48 hrs by microdilution broth method; assay type: functional; conditions: isolate 22, 48 h; method in brief: as §1
[18] = system: Pseudomonas aeruginosa; assay: Antimicrobial activity against Pseudomonas aeruginosa isolate 2 after 24 hrs by microdilution broth method; conditions: isolate 2, 24 h
[19] = system: Escherichia coli; assay: Antimicrobial activity against Escherichia coli isolate after 24 hrs by microdilution broth method
[20] = system: Staphylococcus aureus; assay: Antimicrobial activity against methicillin-susceptible Staphylococcus aureus isolate after 24 hrs by microdilution broth method
[21] = system: Cryptococcus deneoformans; assay: Antimicrobial activity against Cryptococcus neoformans var. neoformans isolate 27 after 48 hrs by microdilution broth method; assay type: functional; conditions: isolate 27, 48 h; method in brief: as §1
[22] = system: Nakaseomyces glabratus; assay: Antimicrobial activity against Candida glabrata isolate 30 after 48 hrs by microdilution broth method; assay type: functional; method in brief: as §1
[23] = system: Pichia kudriavzevii; assay: Antimicrobial activity against Candida krusei ATCC 6258 after 48 hrs by microdilution broth method; assay type: functional; conditions: ATCC 6258, 48 h
[24] = system: Candida parapsilosis; assay: Antimicrobial activity against Candida parapsilosis isolate 44 after 48 hrs by microdilution broth method; assay type: functional; conditions: Lodderomyces parapsilosis, isolate 44, 48 h; method in brief: as §1
[25] = system: Candida tropicalis; assay: Antimicrobial activity against Candida tropicalis isolate 33 after 48 hrs by microdilution broth method; assay type: functional; conditions: isolate 33, 48 h; method in brief: as §1
[26] = system: Proteus mirabilis; assay: Antimicrobial activity against Proteus mirabilis isolate after 24 hrs by microdilution broth method
[27] = system: Nakaseomyces glabratus; assay: Antimicrobial activity against Candida glabrata isolate 49 after 48 hrs by microdilution broth method; assay type: functional; method in brief: as §1
[28] = system: Pseudomonas aeruginosa; assay: Antimicrobial activity against Pseudomonas aeruginosa isolate 1 after 24 hrs by microdilution broth method; conditions: isolate 1, 24 h
[29] = system: Candida parapsilosis; assay: Antimicrobial activity against Candida parapsilosis isolate 39 after 48 hrs by microdilution broth method; assay type: functional; conditions: Lodderomyces parapsilosis, isolate 39, 48 h
Method in brief: (§2)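 Yeasts grown overnight on Sabouraud dextrose agar at 35°C, suspended in sterile water, and adjusted to McFarland 0.5 at 530 nm (about 1-5 x 10^6 CFU/ml), then diluted 1:100 and 1:20 in RPMI 1640 with 0.165 M MOPS and 2% glucose. Compound in DMSO tested at ten concentrations, 0.25-256 mg/L, at 35°C. MIC read spectrophotometrically at 48 h as 50% turbidity reduction versus growth control.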

[30] = system: Candida tropicalis; assay: Antimicrobial activity against Candida tropicalis isolate 15 after 48 hrs by microdilution broth method; assay type: functional; conditions: isolate 15, 48 h; method in brief: as §1
[31] = system: Candida albicans; assay: Antimicrobial activity against Candida albicans ATCC 90028 after 48 hrs by microdilution broth method; assay type: functional; conditions: ATCC 90028, 48 h; method in brief: as §2

SMILES	MIC [1] [µg/mL]	MIC [2] [µg/mL]	MIC [3] [µg/mL]	MIC [4] [µg/mL]	MIC [5] [µg/mL]	MIC [6] [µg/mL]	MIC [7] [µg/mL]	MIC [8] [µg/mL]	MIC [9] [µg/mL]	MIC [10] [µg/mL]	MIC [11] [µg/mL]	MIC [13] [µg/mL]	MIC [14] [µg/mL]	MIC [15] [µg/mL]	MIC [16] [µg/mL]	MIC [17] [µg/mL]	MIC [21] [µg/mL]	MIC [22] [µg/mL]	MIC [23] [µg/mL]	MIC [25] [µg/mL]	other results
Cc1nn(C)c(C)c1/[N+]([O-])=N/C#N	32 (≈ 179 µM)	32 (≈ 179 µM)	64 (≈ 357 µM)	64 (≈ 357 µM)	128 (≈ 714 µM)	16 (≈ 89.3 µM)	32 (≈ 179 µM)	32 (≈ 179 µM)	32 (≈ 179 µM)	32 (≈ 179 µM)	32 (≈ 179 µM)	64 (≈ 357 µM)	32 (≈ 179 µM)	32 (≈ 179 µM)	32 (≈ 179 µM)	64 (≈ 357 µM)	32 (≈ 179 µM)	64 (≈ 357 µM)	16 (≈ 89.3 µM)	64 (≈ 357 µM)	MIC [12]: 32 µg/mL (≈ 179 µM); MIC [18]: > 128 µg/mL; MIC [19]: > 128 µg/mL; MIC [20]: > 128 µg/mL; MIC [24]: 64 µg/mL (≈ 357 µM); MIC [26]: > 128 µg/mL; MIC [27]: 64 µg/mL (≈ 357 µM); MIC [28]: > 128 µg/mL
Cc1cc(-c2c(/[N+]([O-])=N/C#N)c(C)nn2C)no1	> 128	8 (≈ 32.5 µM)	128 (≈ 520 µM)	128 (≈ 520 µM)	128 (≈ 520 µM)	16 (≈ 65 µM)	128 (≈ 520 µM)	32 (≈ 130 µM)	32 (≈ 130 µM)	128 (≈ 520 µM)	8 (≈ 32.5 µM)	> 128	32 (≈ 130 µM)	32 (≈ 130 µM)	8 (≈ 32.5 µM)	> 128	8 (≈ 32.5 µM)	128 (≈ 520 µM)	16 (≈ 65 µM)	> 128	MIC [12]: 32 µg/mL (≈ 130 µM); MIC [18]: > 128 µg/mL; MIC [19]: > 128 µg/mL; MIC [20]: > 128 µg/mL; MIC [24]: 128 µg/mL (≈ 520 µM); MIC [26]: > 128 µg/mL; MIC [27]: 64 µg/mL (≈ 260 µM); MIC [28]: > 128 µg/mL
Cc1nn(C)c(-c2cccs2)c1/[N+]([O-])=N/C#N	32 (≈ 129 µM)	0.25 (≈ 1.01 µM)	16 (≈ 64.7 µM)	2 (≈ 8.09 µM)	32 (≈ 129 µM)	2 (≈ 8.09 µM)	4 (≈ 16.2 µM)	1 (≈ 4.04 µM)	4 (≈ 16.2 µM)	4 (≈ 16.2 µM)	0.5 (≈ 2.02 µM)	32 (≈ 129 µM)	2 (≈ 8.09 µM)	1 (≈ 4.04 µM)	0.5 (≈ 2.02 µM)	32 (≈ 129 µM)	0.25 (≈ 1.01 µM)	2 (≈ 8.09 µM)	1 (≈ 4.04 µM)	32 (≈ 129 µM)	MIC [29]: 16 µg/mL (≈ 64.7 µM); MIC [30]: 64 µg/mL (≈ 259 µM); MIC [27]: 2 µg/mL (≈ 8.09 µM); MIC [31]: 4 µg/mL (≈ 16.2 µM)
Cc1c(/[N+]([O-])=N/C#N)c(-c2ccco2)nn1C	32 (≈ 138 µM)	0.25 (≈ 1.08 µM)	8 (≈ 34.6 µM)	1 (≈ 4.32 µM)	32 (≈ 138 µM)	2 (≈ 8.65 µM)	4 (≈ 17.3 µM)	2 (≈ 8.65 µM)	2 (≈ 8.65 µM)	4 (≈ 17.3 µM)	0.25 (≈ 1.08 µM)	64 (≈ 277 µM)	2 (≈ 8.65 µM)	1 (≈ 4.32 µM)	0.25 (≈ 1.08 µM)	128 (≈ 554 µM)	0.25 (≈ 1.08 µM)	1 (≈ 4.32 µM)	1 (≈ 4.32 µM)	128 (≈ 554 µM)	MIC [29]: 16 µg/mL (≈ 69.2 µM); MIC [30]: 128 µg/mL (≈ 554 µM); MIC [27]: 1 µg/mL (≈ 4.32 µM); MIC [31]: 1 µg/mL (≈ 4.32 µM)
Cc1c(/[N+]([O-])=N/C(N)=O)c(-c2cccs2)nn1C	> 128	64 (≈ 241 µM)	> 128	> 128	> 128	> 128	> 128	> 128	> 128	> 128	128 (≈ 482 µM)	> 128	> 128	> 128	128 (≈ 482 µM)	> 128	64 (≈ 241 µM)	> 128	> 128	> 128	MIC [29]: > 128 µg/mL; MIC [30]: > 128 µg/mL; MIC [27]: > 128 µg/mL; MIC [31]: > 128 µg/mL
